We go through 36 molecules from ChEMBL document CHEMBL2016515, “Triazoloamides as potent γ-secretase modulators with reduced hERG liability” (Bioorg Med Chem Lett, 2012).

SMILES strings stand for the structures.

A word on the IC50: it is the midpoint of a concentration-inhibition curve. A lower IC50 goes with greater potency.

Test [1] addresses Gamma-secretase. The experiment in a line: Inhibition of gamma secretase-mediated amyloid beta42 production in human SH-SY5Y cells overexpressing beta-APP C-terminal SPA4CT by electrochemiluminescent analysis. It is filed as cell-based. A digest of the protocol: (§1)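 Each compound tested in at least two independent experiments; values reported in μM.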
The target in test [2] is Gamma-secretase. The experiment in a line: Inhibition of gamma secretase-mediated amyloid beta40 production in human SH-SY5Y cells overexpressing beta-APP C-terminal SPA4CT by electrochemiluminescent analysis. It is filed as cell-based. The procedure, abridged: as §1
Test [3] can be described thus: Inhibition of gamma-secretase-mediated notch intracellular domain cleavage in HeLa cells by luciferase reporter gene assay. In kind it is cell-based. A digest of the protocol:
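Split-luciferase complementation: γ-secretase cleavage of NotchΔE frees NICD fused to N-terminal luciferase, which enters the nucleus and binds RBP-Jk fused to C-terminal luciferase. Total luminescence is read after adding luciferin to lysed cells. At least two independent experiments; values in μM.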
In general terms: A reporter such as luciferase makes a cellular process visible.

Test [4] has as its target Voltage-gated inwardly rectifying potassium channel KCNH2 (Homo sapiens, UniProt Q12809).

Chain of Voltage-gated inwardly rectifying potassium channel KCNH2 (Q12809 whole entry): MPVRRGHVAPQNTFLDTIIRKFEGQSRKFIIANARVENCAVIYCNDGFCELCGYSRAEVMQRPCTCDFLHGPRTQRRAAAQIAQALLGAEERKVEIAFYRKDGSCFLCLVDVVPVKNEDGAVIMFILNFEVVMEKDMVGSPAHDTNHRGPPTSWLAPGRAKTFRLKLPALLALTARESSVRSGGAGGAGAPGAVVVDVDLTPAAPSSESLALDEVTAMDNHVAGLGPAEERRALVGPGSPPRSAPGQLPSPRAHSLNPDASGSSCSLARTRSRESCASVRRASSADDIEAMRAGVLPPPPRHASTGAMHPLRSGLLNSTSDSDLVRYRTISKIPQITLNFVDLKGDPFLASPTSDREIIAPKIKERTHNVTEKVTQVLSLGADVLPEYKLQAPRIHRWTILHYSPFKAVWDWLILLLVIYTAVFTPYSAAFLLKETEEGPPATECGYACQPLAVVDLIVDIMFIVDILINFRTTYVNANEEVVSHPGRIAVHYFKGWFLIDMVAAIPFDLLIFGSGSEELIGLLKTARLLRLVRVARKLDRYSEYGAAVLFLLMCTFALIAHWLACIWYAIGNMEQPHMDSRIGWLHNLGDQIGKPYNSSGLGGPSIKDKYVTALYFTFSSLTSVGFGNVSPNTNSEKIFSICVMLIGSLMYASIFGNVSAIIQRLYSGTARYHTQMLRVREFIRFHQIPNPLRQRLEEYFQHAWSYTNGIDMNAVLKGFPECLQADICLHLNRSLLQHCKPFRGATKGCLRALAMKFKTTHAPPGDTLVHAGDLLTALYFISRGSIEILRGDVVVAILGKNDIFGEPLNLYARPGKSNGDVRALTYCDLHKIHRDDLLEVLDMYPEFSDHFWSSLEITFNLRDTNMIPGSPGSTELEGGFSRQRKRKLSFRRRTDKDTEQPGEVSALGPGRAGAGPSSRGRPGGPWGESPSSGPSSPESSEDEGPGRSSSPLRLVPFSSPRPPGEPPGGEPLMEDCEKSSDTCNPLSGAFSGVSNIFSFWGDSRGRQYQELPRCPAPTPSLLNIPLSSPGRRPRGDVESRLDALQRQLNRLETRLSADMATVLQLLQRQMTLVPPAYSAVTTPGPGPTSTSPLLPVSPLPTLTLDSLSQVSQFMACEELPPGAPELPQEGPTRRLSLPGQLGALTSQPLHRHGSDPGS

As for `COc1cc(-c2cn([C@H]3C[C@@H](C(F)(F)F)CCN(CC(F)(F)F)C3=O)nn2)ccc1-n1cnc(C)c1`, the values for the 50% inhibitory concentration (IC50) in test [1], in test [2] and in test [3] were 20 nM, 210 nM and > 50000 nM, respectively.

Take `COc1cc(-c2cn([C@H]3CCCCN(CC(F)(F)F)C3=O)nn2)ccc1-n1cnc(C)c1`: the IC50 is 300 nM in test [1], 2210 nM in test [2] and > 50000 nM in test [3].

As for `COc1cc(-c2cn(C3CC([Si](C)(C)C)CCNC3=O)nn2)ccc1-n1cnc(C)c1` (racemic), the IC50 turned out to be 330 nM in test [1], 1230 nM in test [2] and 45300 nM in test [3].

Turning to `COc1cc(-c2cn(CC(=O)Nc3cccc4ccccc34)nn2)ccc1-n1cnc(C)c1`, the concentration for half-maximal inhibition (IC50) in test [1] was 610 nM; in test [2], 4850 nM; in test [3], 26700 nM; in test [4] it was > 10000 nM.

On to `COc1cc(-c2cn(CC(=O)N(c3ccccc3)C3CCCCC3)nn2)ccc1-n1cnc(C)c1`, for which the 50% inhibitory concentration (IC50) is 620 nM in test [1] and 8710 nM in test [2].

Take `COc1cc(-c2cn(CC(=O)N(CC(F)(F)F)c3ccc4ccccc4c3)nn2)ccc1-n1cnc(C)c1`: the figures for the half-inhibitory concentration (IC50) in test [1], in test [2] and in test [3] were 80 nM, 660 nM and 48500 nM, respectively.

Take `COc1cc(-c2cn(C3CCCCNC3=O)nn2)ccc1-n1cnc(C)c1` (racemic): the values for the IC50 in test [1], in test [2] and in test [3] were 4420 nM, > 10000 nM and > 50000 nM, respectively.

For `COc1cc(-c2cn(CC(=O)N(C3CCCCC3)C3CCCCC3)nn2)ccc1-n1cnc(C)c1`, the 50% inhibitory concentration (IC50) in test [1] was 200 nM; in test [2] it was > 10000 nM; in test [3], 9000 nM.

For `COc1cc(-c2cn([C@H]3C[C@@H](c4ccccc4)CCN(CC(F)(F)F)C3=O)nn2)ccc1-n1cnc(C)c1`, the figures for the IC50 in test [1], in test [2] and in test [3] were 20 nM, 150 nM and > 50000 nM, respectively.

For the molecule `COc1cc(-c2cn(CC(=O)Nc3ccc4c(c3)OC(F)(F)O4)nn2)ccc1-n1cnc(C)c1`, the half-inhibitory concentration (IC50) was 450 nM in test [1], 2070 nM in test [2] and 29600 nM in test [3].

On to `COc1cc(-c2cn(CC(=O)N(Cc3ccc(F)cc3)C3C4CC5CC(C4)CC3C5)nn2)ccc1-n1cnc(C)c1` (configuration not stated), for which the IC50 in test [1] is 240 nM; in test [2] it was 1900 nM; in test [3], > 50000 nM; in test [4], 250 nM.

Take `COc1cc(-c2cn(C3CC(C)(C)CCNC3=O)nn2)ccc1-n1cnc(C)c1` (racemic): the concentration for half-maximal inhibition (IC50) was 1310 nM in test [1], 7420 nM in test [2], > 50000 nM in test [3] and 20800 nM in test [4].

For the molecule `COc1cc(-c2cn(CC(=O)N(CC(F)(F)F)c3ccc4c(c3)CCC4)nn2)ccc1-n1cnc(C)c1`, the figures for the half-maximal inhibitory concentration (IC50) in test [1], in test [2] and in test [3] were 180 nM, 1250 nM and 24600 nM, respectively.

`COc1cc(-c2cn([C@H]3C[C@@H]([Si](C)(C)C)CCN(Cc4ccccc4)C3=O)nn2)ccc1-n1cnc(C)c1`: the results for the IC50 in test [1], in test [2] and in test [3] were 70 nM, 440 nM and 10200 nM, respectively.

Take `COc1cc(-c2cn(C3CCCC(C(C)(C)C)NC3=O)nn2)ccc1-n1cnc(C)c1` (racemic): the 50% inhibitory concentration (IC50) in test [1] was 480 nM; in test [2] it was 5120 nM; in test [3], > 50000 nM.

On to `COc1cc(-c2cn(C3CC(C(F)(F)F)CNC3=O)nn2)ccc1-n1cnc(C)c1` (racemic), for which the IC50 in test [1] was 1110 nM; in test [2] it was 6160 nM; in test [3], > 50000 nM; in test [4] it was > 30000 nM.

In the case of `COc1cc(-c2cn([C@H]3C[C@@H](C(F)(F)F)CN(CC(F)(F)F)C3=O)nn2)ccc1-n1cnc(C)c1`, the IC50 in test [1] is 290 nM; in test [2], 1910 nM; in test [3] it was > 50000 nM.

As to `COc1cc(-c2cn([C@H]3CC[C@H](c4ccccc4)CN(Cc4ccccc4)C3=O)nn2)ccc1-n1cnc(C)c1`, the IC50 is 80 nM in test [1], 510 nM in test [2] and 11100 nM in test [3].

With `COc1cc(-c2cn(CC(=O)N(CC(F)(F)F)c3cccc4ccccc34)nn2)ccc1-n1cnc(C)c1`, the IC50 was found to be 90 nM in test [1], 410 nM in test [2] and 45100 nM in test [3].

As for `COc1cc(-c2cn([C@H]3C[C@@H](C(C)(C)C)CCN(Cc4ccccc4)C3=O)nn2)ccc1-n1cnc(C)c1`, the IC50 is 80 nM in test [1], 420 nM in test [2] and 40100 nM in test [3].

Consider `COc1cc(-c2cn([C@H]3C[C@@H](C(C)(C)C)CCN(CC45CC6CC(CC(C6)C4)C5)C3=O)nn2)ccc1-n1cnc(C)c1`, for which the IC50 in test [1] was 240 nM; in test [2], 1330 nM; in test [3], > 50000 nM.

Regarding `COc1cc(-c2cn(CC(=O)N(Cc3ccccc3)CC(F)(F)F)nn2)ccc1-n1cnc(C)c1`, the values for the half-maximal inhibitory concentration (IC50) in test [1], in test [2] and in test [3] were 270 nM, 2430 nM and > 40000 nM, respectively.

In the case of `COc1cc(-c2cn([C@H]3C[C@@H](C(F)(F)F)CCN(Cc4ccccc4)C3=O)nn2)ccc1-n1cnc(C)c1`, the IC50 came to 80 nM in test [1], 420 nM in test [2] and 40800 nM in test [3].

`COc1cc(-c2cn([C@H]3C[C@@H](C(C)(C)C)CCN(CC(F)(F)F)C3=O)nn2)ccc1-n1cnc(C)c1`: the IC50 is 9 nM in test [1], 170 nM in test [2] and 24300 nM in test [3].

Turning to `COc1cc(-c2cn(CC(=O)N(c3ccccc3)c3ccccc3)nn2)ccc1-n1cnc(C)c1`, the concentration for half-maximal inhibition (IC50) in test [1] is 1630 nM; in test [2], > 10000 nM.

As to `COc1cc(-c2cn(CC(=O)N3CCC(c4nc5ccccc5o4)CC3)nn2)ccc1-n1cnc(C)c1`, the 50% inhibitory concentration (IC50) in test [1] was 940 nM; in test [2], > 10000 nM; in test [3], > 50000 nM; in test [4], 10300 nM.

Consider `COc1cc(-c2cn(CC(=O)N(CC(F)(F)F)c3ccc4c(c3)OC(F)(F)O4)nn2)ccc1-n1cnc(C)c1`, for which the concentration for half-maximal inhibition (IC50) in test [1] turned out to be 160 nM; in test [2] it was 1180 nM; in test [3], 38200 nM.

With `COc1cc(-c2cn(C3CC(C(F)(F)F)CCNC3=O)nn2)ccc1-n1cnc(C)c1` (racemic), the half-inhibitory concentration (IC50) is 1270 nM in test [1], 9100 nM in test [2] and > 50000 nM in test [3].

For the molecule `COc1cc(-c2cn(CC(=O)N([C@H](C)c3ccccc3)[C@H](C)c3ccccc3)nn2)ccc1-n1cnc(C)c1`, the half-inhibitory concentration (IC50) was 430 nM in test [1], 5170 nM in test [2] and > 50000 nM in test [3].

As to `COc1cc(-c2cn(C3C(=O)NC4CCC3C4)nn2)ccc1-n1cnc(C)c1` (racemic), the results for the half-inhibitory concentration (IC50) in test [1], in test [2] and in test [3] were 1090 nM, 9870 nM and > 50000 nM, respectively.

Regarding `COc1cc(-c2cn(C3CC(C4CCCCC4)CCNC3=O)nn2)ccc1-n1cnc(C)c1` (racemic), the half-maximal inhibitory concentration (IC50) in test [1] was found to be 160 nM; in test [2], 660 nM; in test [3], 17000 nM; in test [4] it was 3680 nM.

Turning to `COc1cc(-c2cn([C@H]3C[C@@H](C(C)(C)C)CCN(CC(C)(C)C)C3=O)nn2)ccc1-n1cnc(C)c1`, the values for the IC50 in test [1], in test [2] and in test [3] were 130 nM, 840 nM and 20000 nM, respectively.

`COc1cc(-c2cn(CC(=O)NC3C4CC5CC(C4)CC3C5)nn2)ccc1-n1cnc(C)c1` (configuration not stated): the results for the IC50 in test [1], in test [2] and in test [3] were 680 nM, > 10000 nM and > 50000 nM, respectively.

Take `COc1cc(-c2cn(CC(=O)N(Cc3ccccc3)Cc3ccccc3)nn2)ccc1-n1cnc(C)c1`: the 50% inhibitory concentration (IC50) in test [1] is 370 nM; in test [2], 4420 nM; in test [3], > 50000 nM.

For the molecule `COc1cc(-c2cn(CC(=O)N(Cc3ccccc3)[C@H](C)c3ccccc3)nn2)ccc1-n1cnc(C)c1`, the IC50 in test [1] was 230 nM; in test [2], 3010 nM; in test [3], > 50000 nM.

In the case of `COc1cc(-c2cn(C3CC[C@H]4CCCC[C@@H]4NC3=O)nn2)ccc1-n1cnc(C)c1` (mixture of isomers), the IC50 is 620 nM in test [1], 3860 nM in test [2] and > 50000 nM in test [3].
